In ChEMBL document CHEMBL3259731, “Design, synthesis, and biological evaluation of novel FAK scaffold inhibitors targeting the FAK-VEGFR3 protein-protein interaction” (Eur J Med Chem, 2014):
Where a name gives a salt, the structure may show the parent alone. Active and inactive are the calls of the source.

What was measured:
[1] = tested on: U-87MG ATCC; experiment: Cytotoxicity against human U87 cells assessed as growth inhibition at 50 uM after 72 hrs by MTS assay; assay type: functional, cell-based
Procedure, shortened: (§1)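 MTS assay. Cells kept in DMEM with 10% FBS, plated at 5000 cells/well and left to attach overnight, then exposed to compound (screening at 50 µM) for 72 h at 37 °C. MTS reagent added for about 1 h, then absorbance read at 570 nm. Viability normalized to DMSO/untreated controls. Three independent experiments, 3–5 replicate wells per concentration.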

[2] = tested on: C8161; experiment: Cytotoxicity against human C8161 cells assessed as growth inhibition at 50 uM after 72 hrs by MTS assay; assay type: functional, cell-based; procedure, shortened: as §1
[3] = tested on: MDA-MB-231; experiment: Cytotoxicity against human MDA-MB-231 cells assessed as growth inhibition at 50 uM after 72 hrs by MTS assay; assay type: functional, cell-based; procedure, shortened: as §1
[4] = tested on: PANC-1; experiment: Cytotoxicity against human PANC1 cells transfected with retroviral expression vector pMSCV-LucSh assessed as growth inhibition at 50 uM after 72 hrs by MTS assay; assay type: functional, cell-based
Procedure, shortened: (§2)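 Cells seeded at 5000/well, attached overnight, then given 50 µM of each analog for 72 h at 37 °C. MTS reagent added for about 1 h, absorbance read at 570 nm. Viability normalized to DMSO/untreated controls. Three independent experiments, each with 3–5 replicate wells per concentration. Cells kept in DMEM with 10% FBS.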

[5] = tested on: A-375; experiment: Cytotoxicity against human A375 cells assessed as growth inhibition at 50 uM after 72 hrs by MTS assay; assay type: functional, cell-based; procedure, shortened: as §1
[6] = tested on: MIA PaCa-2; experiment: Cytotoxicity against human MIAPaCa2 cells transfected with retroviral expression vector pMSCV-LucSh assessed as growth inhibition at 50 uM after 72 hrs by MTS assay; assay type: functional, cell-based; procedure, shortened: as §2
[7] = biological target: T1, Focal adhesion kinase 1 (Homo sapiens, UniProt Q05397); experiment: Binding affinity to biotinylated human FAK FAT domain by biolayer interoferometry
Procedure, shortened: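 Bio-layer interferometry on super streptavidin biosensor tips, pre-wetted in buffer for a baseline before FAT protein immobilization. Association and dissociation measured over 210 s at two small-molecule concentrations. Kon, Koff and Kd derived from the kinetic fits.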

[8] = biological target: T2, Focal adhesion kinase 1/vascular endothelial growth factor receptor 3 (Homo sapiens) (UniProt P35916+Q05397); experiment: Inhibition of FAK/VEGFR-3 interaction in human MIAPaCa2 cells transfected with retroviral expression vector pMSCV-LucSh assessed as decrease in levels of VEGFR3 and phosphorylated tyrosine residues associated with FAK protein after 24 hrs by densitometric analysis; assay type: cell-based; conditions: MIA PaCa-2
Procedure, shortened: (§3)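 Cells treated at increasing doses for 24 h, then lysed in NP40 buffer with inhibitors. 500 or 800 µg lysate precleared, then immunoprecipitated with FAK 4.47 or VEGFR3 9D9, with isotype IgG and no-antibody controls, overnight with Protein A/G beads at 4 °C. Immunoblotted for pan-phosphotyrosine (4G10), total FAK and total VEGFR3. Bands quantified by densitometry.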

[9] = biological target: T2, Focal adhesion kinase 1/vascular endothelial growth factor receptor 3 (Homo sapiens); experiment: Inhibition of FAK/VEGFR-3 interaction in human MIAPaCa2 cells transfected with retroviral expression vector pMSCV-LucSh assessed as decrease in levels of VEGFR3 and phosphorylated tyrosine residues associated with FAK protein after 24 hrs by immunoprecipitation assay; assay type: cell-based; conditions: MIA PaCa-2; procedure, shortened: as §3
[10] = tested on: MIA PaCa-2; experiment: Cytotoxicity against human MIAPaCa2 cells transfected with retroviral expression vector pMSCV-LucSh assessed as inhibition of colony formation at >10 uM after 14 days by 1,9-dimethyl-methylene blue staining-based assay; assay type: functional, cell-based
Procedure, shortened: (§4)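 700 cells/well seeded, and compound added at once at the specified concentrations. Incubated 10–14 days at 37 °C (figure legend gives 14 days). Colonies stained with 0.25% 1,9-dimethyl-methylene blue in 50% methanol for 1 h, washed, dried and scanned. Run in duplicate and repeated three times independently.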

[11] = biological target: T2, Focal adhesion kinase 1/vascular endothelial growth factor receptor 3 (Homo sapiens); experiment: Inhibition of FAK/VEGFR-3 interaction in human MIAPaCa2 cells transfected with retroviral expression vector pMSCV-LucSh assessed as reduction in VEGFR3 pan-phosphorylated tyrosine level after 24 hrs by densitometric analysis; assay type: cell-based; conditions: MIA PaCa-2; procedure, shortened: as §3
[12] = biological target: T2, Focal adhesion kinase 1/vascular endothelial growth factor receptor 3 (Homo sapiens); experiment: Inhibition of FAK/VEGFR-3 interaction in human MIAPaCa2 cells transfected with retroviral expression vector pMSCV-LucSh assessed as reduction in VEGFR3 pan-phosphorylated tyrosine level after 24 hrs by immunoprecipitation assay; assay type: cell-based; conditions: MIA PaCa-2; procedure, shortened: as §3
[13] = tested on: MCF7; experiment: Cytotoxicity against human MCF7 cells overexpressing VEGFR-3/FAK assessed as inhibition of colony formation at >10 uM after 14 days by 1,9-dimethyl-methylene blue staining-based assay; assay type: functional, cell-based
Procedure, shortened: (§5)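 Colony formation. 700 cells/well seeded with compound added immediately, then incubated at 37 °C for 10–14 days (legend: 14 days). Colonies stained for 1 h with 0.25% 1,9-dimethyl-methylene blue in 50% methanol, washed, dried and scanned. Duplicate wells, three independent experiments.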

[14] = tested on: MCF7; experiment: Cytotoxicity against human MCF7 cells overexpressing VEGFR-3/FAK assessed as inhibition of colony formation at 10 uM after 14 days by 1,9-dimethyl-methylene blue staining-based assay; assay type: functional, cell-based; procedure, shortened: as §5
[15] = tested on: MIA PaCa-2; experiment: Induction of apoptosis in human MIAPaCa2 cells transfected with retroviral expression vector pMSCV-LucSh assessed as increase in PARP cleavage after 24 hrs; assay type: functional, cell-based
Procedure, shortened: (§6)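 Cells seeded to reach about 80% confluence at 24 h, then drug-treated at increasing doses for 24 h at 37 °C. Lysed in 1% NP40 buffer with protease and phosphatase inhibitors. 30 µg protein run on SDS gel and transferred to PVDF. Immunoblotted overnight at 4 °C with caspase-3 and PARP rabbit polyclonals for cleavage products. ECL detection.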

[16] = tested on: MCF7; experiment: Induction of apoptosis in human MCF7 cells overexpressing VEGFR-3/FAK assessed as increase in PARP cleavage after 24 hrs; assay type: functional, cell-based
Procedure, shortened: (§7)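 MCF7-VEGFR3 cells grown to about 80% confluence, then given compound at the indicated concentrations for 24 h at 37 °C. Lysed in 1% NP40 buffer with phosphatase and protease inhibitors. 30 µg protein run by SDS-PAGE and immunoblotted with caspase-3 and PARP rabbit polyclonal antibodies, detected by ECL.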

[17] = biological target: Vascular endothelial growth factor receptor 2 (Homo sapiens) (UniProt P35968); experiment: Inhibition of KDR (unknown origin) at 1 uM by Z'-LYTE assay relative to control
Procedure, shortened: (§8)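 Z'-LYTE SelectScreen single-point biochemical kinase assay, done by an outside service. Compound at 1 µM with 100 µM ATP in the reaction. Percent inhibition calculated per the Z'-LYTE analysis protocol, as the mean of two independent runs.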

[18] = biological target: Vascular endothelial growth factor receptor 1 (Homo sapiens) (UniProt P17948); experiment: Inhibition of FLT1 (unknown origin) at 1 uM by Z'-LYTE assay relative to control; procedure, shortened: as §8
[19] = biological target: Proto-oncogene tyrosine-protein kinase Src (Homo sapiens) (UniProt P12931); experiment: Inhibition of SRC (unknown origin) at 1 uM by Z'-LYTE assay relative to control; procedure, shortened: as §8
[20] = biological target: Platelet-derived growth factor receptor alpha (Homo sapiens) (UniProt P16234); experiment: Inhibition of PDGFRA (unknown origin) at 1 uM by Z'-LYTE assay relative to control; procedure, shortened: as §8
[21] = biological target: T2, Focal adhesion kinase 1/vascular endothelial growth factor receptor 3 (Homo sapiens); experiment: Inhibition of FAK/VEGFR-3 interaction in human MCF7 cells assessed as decrease in VEGFR3 protein level at 10 uM after 24 hrs by immunoprecipitation assay; assay type: cell-based
Procedure, shortened: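 MCF7-VEGFR3 cells treated with selected analogs for 24 h, then lysed in NP40 buffer. FAK immunoprecipitated with clone 4.47 after preclearing, 2 h antibody binding and overnight incubation with Protein A/G beads at 4 °C. Co-precipitated VEGFR3 and total FAK detected by immunoblot on 7.5% gel.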

[22] = tested on: MIA PaCa-2; experiment: Induction of apoptosis in human MIAPaCa2 cells transfected with retroviral expression vector pMSCV-LucSh at 70 uM after 24 hrs by CellEvent/TMRM dye-based microscopic analysis; assay type: functional, cell-based
Procedure, shortened: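 10,000 cells/well plated and adhered overnight, then drug added for 24 h. Stained with 5 µM CellEvent caspase-3/7 dye plus 2.5 µM TMRM in PBS, 30 min at 37 °C in the dark. Imaged by fluorescence microscopy, and bright-green apoptotic nuclei counted in 6–8 fields per condition. Percent apoptosis normalized to control, from three independent experiments, compared by Student t test.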

[23] = biological target: RAC-alpha serine/threonine-protein kinase (Homo sapiens) (UniProt P31749); experiment: Inhibition of AKT1 (unknown origin) at 1 uM by Z'-LYTE assay relative to control; procedure, shortened: as §8
[24] = tested on: MCF7; experiment: Induction of apoptosis in human MCF7 cells overexpressing VEGFR-3/FAK assessed as increase in caspase-3 cleavage after 24 hrs; assay type: functional, cell-based; procedure, shortened: as §7
[25] = tested on: MIA PaCa-2; experiment: Cytotoxicity against human MIAPaCa2 cells transfected with retroviral expression vector pMSCV-LucSh assessed as inhibition of colony formation at 10 uM after 14 days by 1,9-dimethyl-methylene blue staining-based assay; assay type: functional, cell-based; procedure, shortened: as §4
[26] = biological target: Insulin-like growth factor 1 receptor (Homo sapiens) (UniProt P08069); experiment: Inhibition of IGF1R (unknown origin) at 1 uM by Z'-LYTE assay relative to control; procedure, shortened: as §8
[27] = biological target: T1, Focal adhesion kinase 1; experiment: Inhibition of PTK2 (unknown origin) at 1 uM by Z'-LYTE assay relative to control; procedure, shortened: as §8
Target sequence in this assay (Q05397 2-1052 limits assumed): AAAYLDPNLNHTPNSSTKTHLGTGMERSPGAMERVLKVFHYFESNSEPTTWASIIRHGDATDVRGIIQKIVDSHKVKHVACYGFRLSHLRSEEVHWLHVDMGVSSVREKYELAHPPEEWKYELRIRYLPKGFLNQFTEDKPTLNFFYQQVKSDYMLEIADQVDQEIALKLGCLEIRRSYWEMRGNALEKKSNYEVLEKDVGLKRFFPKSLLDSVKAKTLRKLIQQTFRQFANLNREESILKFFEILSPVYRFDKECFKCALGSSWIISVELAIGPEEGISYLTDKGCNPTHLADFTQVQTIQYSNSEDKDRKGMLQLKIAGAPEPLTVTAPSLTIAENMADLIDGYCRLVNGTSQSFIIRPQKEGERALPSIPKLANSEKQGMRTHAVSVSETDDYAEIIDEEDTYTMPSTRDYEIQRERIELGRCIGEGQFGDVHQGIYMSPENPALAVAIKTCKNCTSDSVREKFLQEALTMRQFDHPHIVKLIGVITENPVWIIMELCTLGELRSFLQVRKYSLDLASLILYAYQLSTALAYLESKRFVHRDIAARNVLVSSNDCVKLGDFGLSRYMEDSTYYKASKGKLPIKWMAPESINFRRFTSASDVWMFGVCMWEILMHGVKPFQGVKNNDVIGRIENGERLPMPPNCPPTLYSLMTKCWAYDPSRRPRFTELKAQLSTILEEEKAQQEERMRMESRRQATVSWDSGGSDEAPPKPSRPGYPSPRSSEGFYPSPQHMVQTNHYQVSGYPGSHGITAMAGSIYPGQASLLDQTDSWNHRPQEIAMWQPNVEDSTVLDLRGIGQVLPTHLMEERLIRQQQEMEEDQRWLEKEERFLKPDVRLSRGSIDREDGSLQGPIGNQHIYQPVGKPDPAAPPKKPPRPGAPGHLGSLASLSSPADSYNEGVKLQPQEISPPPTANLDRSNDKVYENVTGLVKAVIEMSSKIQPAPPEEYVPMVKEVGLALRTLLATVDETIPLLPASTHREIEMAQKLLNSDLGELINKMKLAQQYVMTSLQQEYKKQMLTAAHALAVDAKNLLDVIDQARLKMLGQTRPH

[28] = biological target: Epidermal growth factor receptor (Homo sapiens) (UniProt P00533); experiment: Inhibition of EGFR (unknown origin) at 1 uM by Z'-LYTE assay relative to control; procedure, shortened: as §8
[29] = biological target: Protein-tyrosine kinase 2-beta (Homo sapiens) (UniProt Q14289); experiment: Inhibition of PTK2B (unknown origin) at 1 uM by Z'-LYTE assay relative to control; procedure, shortened: as §8
[30] = biological target: Vascular endothelial growth factor receptor 3 (Homo sapiens) (UniProt P35916); experiment: Inhibition of FLT4 (unknown origin) at 1 uM by Z'-LYTE assay relative to control
Procedure, shortened: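 Z'-LYTE SelectScreen single-point biochemical kinase assay, run as a contracted service. Compound at 1 µM and ATP at 100 µM in the reaction. Percent inhibition calculated per the Z'-LYTE analysis protocol, given as the mean of two independent runs.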

[31] = tested on: MIA PaCa-2; experiment: Induction of apoptosis in human MIAPaCa2 cells transfected with retroviral expression vector pMSCV-LucSh assessed as increase in caspase-3 cleavage after 24 hrs; assay type: functional, cell-based; procedure, shortened: as §6
[32] = tested on: MCF7; experiment: Cytotoxicity against human MCF7 cells overexpressing VEGFR-3/FAK after 72 hrs by MTS assay; assay type: functional, cell-based; procedure, shortened: as §1

T2 sequence (P35916 whole entry, looked up): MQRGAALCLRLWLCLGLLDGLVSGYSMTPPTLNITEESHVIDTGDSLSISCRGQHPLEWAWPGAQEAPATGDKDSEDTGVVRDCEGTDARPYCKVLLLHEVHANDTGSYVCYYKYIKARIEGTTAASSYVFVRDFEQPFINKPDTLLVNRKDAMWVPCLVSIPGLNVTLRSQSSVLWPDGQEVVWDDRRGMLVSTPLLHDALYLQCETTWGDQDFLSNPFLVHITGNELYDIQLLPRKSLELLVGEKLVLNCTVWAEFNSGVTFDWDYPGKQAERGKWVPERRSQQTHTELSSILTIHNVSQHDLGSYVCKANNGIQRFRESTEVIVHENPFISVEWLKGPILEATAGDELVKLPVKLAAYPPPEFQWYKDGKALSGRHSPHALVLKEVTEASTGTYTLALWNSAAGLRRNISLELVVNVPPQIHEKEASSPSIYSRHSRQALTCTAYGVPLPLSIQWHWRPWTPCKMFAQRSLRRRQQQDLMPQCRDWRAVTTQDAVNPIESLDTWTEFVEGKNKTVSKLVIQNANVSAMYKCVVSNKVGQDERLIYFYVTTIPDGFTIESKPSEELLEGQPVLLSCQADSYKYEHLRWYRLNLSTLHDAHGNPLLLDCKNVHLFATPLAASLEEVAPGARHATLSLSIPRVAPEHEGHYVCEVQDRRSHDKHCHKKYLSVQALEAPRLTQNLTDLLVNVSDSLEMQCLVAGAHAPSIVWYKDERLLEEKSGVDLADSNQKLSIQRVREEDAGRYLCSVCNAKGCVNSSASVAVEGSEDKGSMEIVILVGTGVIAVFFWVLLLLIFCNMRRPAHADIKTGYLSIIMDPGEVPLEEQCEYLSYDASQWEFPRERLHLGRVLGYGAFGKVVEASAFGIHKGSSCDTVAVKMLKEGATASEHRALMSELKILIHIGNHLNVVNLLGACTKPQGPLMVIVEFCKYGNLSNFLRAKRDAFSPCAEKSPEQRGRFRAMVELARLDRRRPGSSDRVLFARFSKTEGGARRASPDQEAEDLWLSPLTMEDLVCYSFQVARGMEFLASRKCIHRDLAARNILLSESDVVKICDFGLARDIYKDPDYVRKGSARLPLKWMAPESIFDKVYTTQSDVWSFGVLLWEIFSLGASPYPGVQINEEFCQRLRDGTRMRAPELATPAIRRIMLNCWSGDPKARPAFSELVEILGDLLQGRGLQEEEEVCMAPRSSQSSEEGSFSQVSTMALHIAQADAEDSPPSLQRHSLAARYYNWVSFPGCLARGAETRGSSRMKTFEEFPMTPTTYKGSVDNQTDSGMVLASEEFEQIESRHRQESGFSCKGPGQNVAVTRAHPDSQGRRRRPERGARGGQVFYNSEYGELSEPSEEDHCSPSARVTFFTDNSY
T2 sequence (Q05397 whole entry, looked up): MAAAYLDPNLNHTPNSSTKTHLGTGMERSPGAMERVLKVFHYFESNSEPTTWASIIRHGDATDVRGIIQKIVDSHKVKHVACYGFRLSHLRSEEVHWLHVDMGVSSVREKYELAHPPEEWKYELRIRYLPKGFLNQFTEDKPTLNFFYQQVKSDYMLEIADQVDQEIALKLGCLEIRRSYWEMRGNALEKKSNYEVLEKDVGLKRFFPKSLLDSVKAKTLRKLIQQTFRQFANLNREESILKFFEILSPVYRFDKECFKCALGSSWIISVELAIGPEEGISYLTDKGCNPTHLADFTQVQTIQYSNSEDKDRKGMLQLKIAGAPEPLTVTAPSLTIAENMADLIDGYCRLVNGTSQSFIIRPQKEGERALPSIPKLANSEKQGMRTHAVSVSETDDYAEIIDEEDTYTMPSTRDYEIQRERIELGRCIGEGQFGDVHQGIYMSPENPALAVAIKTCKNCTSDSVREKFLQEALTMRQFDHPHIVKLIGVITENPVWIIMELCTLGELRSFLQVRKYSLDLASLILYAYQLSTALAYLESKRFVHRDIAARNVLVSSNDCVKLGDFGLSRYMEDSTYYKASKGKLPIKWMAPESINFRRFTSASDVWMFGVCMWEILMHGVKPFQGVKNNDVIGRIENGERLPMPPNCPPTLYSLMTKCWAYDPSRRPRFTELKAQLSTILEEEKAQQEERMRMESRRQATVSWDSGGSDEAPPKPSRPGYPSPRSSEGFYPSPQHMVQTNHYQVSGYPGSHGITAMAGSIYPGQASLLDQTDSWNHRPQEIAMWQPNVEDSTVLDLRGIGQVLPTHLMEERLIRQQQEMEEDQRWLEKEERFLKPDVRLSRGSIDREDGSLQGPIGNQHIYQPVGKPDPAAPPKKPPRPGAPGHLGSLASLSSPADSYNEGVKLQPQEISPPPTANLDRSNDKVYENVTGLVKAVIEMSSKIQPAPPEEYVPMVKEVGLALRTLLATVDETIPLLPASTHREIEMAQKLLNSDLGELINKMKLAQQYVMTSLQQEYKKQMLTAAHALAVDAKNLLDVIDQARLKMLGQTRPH
Vascular endothelial growth factor receptor 1 (Homo sapiens), sequence (P17948 whole entry): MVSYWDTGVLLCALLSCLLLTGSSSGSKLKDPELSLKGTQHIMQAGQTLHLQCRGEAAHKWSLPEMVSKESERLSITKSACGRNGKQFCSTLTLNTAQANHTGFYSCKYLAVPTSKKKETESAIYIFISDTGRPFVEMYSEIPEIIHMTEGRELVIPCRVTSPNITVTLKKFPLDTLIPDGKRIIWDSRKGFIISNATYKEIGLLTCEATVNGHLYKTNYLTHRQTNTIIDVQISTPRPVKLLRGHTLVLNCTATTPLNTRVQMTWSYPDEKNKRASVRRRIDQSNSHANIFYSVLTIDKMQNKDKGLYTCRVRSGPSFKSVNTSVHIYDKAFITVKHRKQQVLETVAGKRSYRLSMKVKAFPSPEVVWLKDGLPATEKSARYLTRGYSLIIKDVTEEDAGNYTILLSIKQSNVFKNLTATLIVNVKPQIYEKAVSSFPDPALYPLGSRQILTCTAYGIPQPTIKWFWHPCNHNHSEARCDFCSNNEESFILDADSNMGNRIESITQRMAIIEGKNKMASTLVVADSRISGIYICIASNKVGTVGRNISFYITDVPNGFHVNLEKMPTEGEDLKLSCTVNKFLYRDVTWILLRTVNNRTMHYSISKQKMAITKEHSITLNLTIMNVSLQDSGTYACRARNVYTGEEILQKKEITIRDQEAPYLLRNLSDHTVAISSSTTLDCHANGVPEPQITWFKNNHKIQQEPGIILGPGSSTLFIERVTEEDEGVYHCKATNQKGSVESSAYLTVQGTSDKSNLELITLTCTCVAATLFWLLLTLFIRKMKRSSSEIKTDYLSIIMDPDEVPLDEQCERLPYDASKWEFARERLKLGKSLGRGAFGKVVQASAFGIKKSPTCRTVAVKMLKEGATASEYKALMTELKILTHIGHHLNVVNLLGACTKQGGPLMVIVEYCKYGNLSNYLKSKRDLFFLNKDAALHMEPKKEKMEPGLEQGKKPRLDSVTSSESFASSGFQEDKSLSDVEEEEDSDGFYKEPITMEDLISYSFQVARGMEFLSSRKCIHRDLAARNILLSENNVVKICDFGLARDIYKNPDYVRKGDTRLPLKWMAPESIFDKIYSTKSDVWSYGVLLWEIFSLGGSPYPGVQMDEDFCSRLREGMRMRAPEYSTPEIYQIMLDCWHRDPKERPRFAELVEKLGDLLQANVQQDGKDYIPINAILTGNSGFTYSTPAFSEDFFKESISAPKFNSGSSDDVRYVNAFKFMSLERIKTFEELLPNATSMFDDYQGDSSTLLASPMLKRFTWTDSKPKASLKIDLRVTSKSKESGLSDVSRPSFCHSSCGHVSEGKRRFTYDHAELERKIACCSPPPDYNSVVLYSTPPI
Vascular endothelial growth factor receptor 3 (Homo sapiens), sequence (P35916 whole entry): as the sequence (P35916 whole entry, looked up) above

CCCCCCN(CCN(C)C)c1ccccc1
inactive: growth inhibition (GI) [1] | growth inhibition (GI) [2] | growth inhibition (GI) [3] | growth inhibition (GI) [4] | growth inhibition (GI) [5] | growth inhibition (GI) [6]

CCCCCCCCCCN(CCN(C)C)c1ccccn1
active: growth inhibition (GI) [1] | growth inhibition (GI) [2] | growth inhibition (GI) [3] | growth inhibition (GI) [4] | growth inhibition (GI) [5] | growth inhibition (GI) [6]

CN(C)CCNc1ccccn1
inactive: growth inhibition (GI) [1] | growth inhibition (GI) [2] | growth inhibition (GI) [3] | growth inhibition (GI) [4] | growth inhibition (GI) [5] | growth inhibition (GI) [6] | Activity [7]

CCCN(CCN(C)C)c1ccccn1
inactive: growth inhibition (GI) [1] | growth inhibition (GI) [2] | growth inhibition (GI) [3] | growth inhibition (GI) [4] | growth inhibition (GI) [5] | growth inhibition (GI) [6]

CCCCCCCCN(CCN(C)C)c1ccccn1
active: growth inhibition (GI) [1] | growth inhibition (GI) [2] | growth inhibition (GI) [3] | growth inhibition (GI) [4] | growth inhibition (GI) [5] | growth inhibition (GI) [6]

CN(C)CCN(Cc1ccc(Cl)cc1)c1ccccn1 [CHLORPYRAMIN HYDROCHLORIDE]
active: inhibition [8] Dose-dependent effect | inhibition [9] Dose-dependent effect | inhibition [10] | inhibition [11] Dose-dependent effect | inhibition [12] Dose-dependent effect | inhibition [13]
570 nM: Kd [7]

CN(C)CCN(Cc1ccc(Cl)cc1)c1ccc2ccccc2n1
active: inhibition [8] Dose-dependent effect | inhibition [14] | Activity [15] Dose-dependent effect | Activity [16] Dose-dependent effect | growth inhibition (GI) [4] | inhibition [9] Dose-dependent effect | inhibition [21] | Activity [22] | Activity [24] Dose-dependent effect | inhibition [25] | inhibition [11] Dose-dependent effect | inhibition [12] Dose-dependent effect | growth inhibition (GI) [6] | Activity [31] Dose-dependent effect | Activity [32]
13%: inhibition [27]
14%: inhibition [17]
7%: inhibition [23]
3%: inhibition [19]
4%: inhibition [28] | inhibition [30]
18 nM: Kd [7]
11%: inhibition [26]
8%: inhibition [20]
1%: inhibition [18]
0%: inhibition [29]

CCCCCCCCCCCCN(CCN(C)C)c1ccccn1
active: growth inhibition (GI) [1] | growth inhibition (GI) [2] | growth inhibition (GI) [3] | growth inhibition (GI) [4] | growth inhibition (GI) [5] | growth inhibition (GI) [6]
